Compound activity: PubChem, several laboratories
DAT uptake mod – human DAT dopamine uptake with cocaine, either direction | LLC-PK1 hDAT cells, [14C]-dopamine uptake with cocaine IC80; actives deviate in either direction | 110,000 compounds, 1.3% hits | B-score at 10 µM | Q01959 | AID 449768;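 active = Z score or B-score, a plate-position-corrected score, falls beyond the plate's 99.7% confidence bounds, in either direction; inactive = both scores lie inside the 99.7% bounds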;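 also: scored against the spread of the other compound wells on the same plate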
Measles CPE – protection of cells from measles virus; Measles virus-infected cells, CPE protection, absorbance; protection (pct of control), % at 4 µM; 140,000 compounds, 1.5% hits; in the data active = protection mostly above about 24%, no sharp cut-off; inactive = mostly below about 26%
Phagocytosis inh – inhibitors of macrophage phagocytosis; J774A.1 macrophage IgG-bead phagocytosis, imaging; inhibition, % at 5 µM; 110,000 compounds, 0.07% hits; AID 1029;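 active = inhibition above the mean of the plate negative controls plus 5 SD, cut at about 13% in these data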;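 also: phagocytic index as fraction of beads internalized from green versus red external bead signal; plate controls were DMSO negative control for no effect and cytochalasin-D positive control for full effect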
HIV Rev-RRE inh – inhibitors of HIV-1 Rev-RRE RNA interaction. P05866. 97,000 compounds, 0.79% hits. AID 704. Rev peptide-RRE RNA binding, FRET. inhibition, % at 8 µM;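 active = inhibition above the screen-wide mean plus 3 SD, cut at about 35% in these data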;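 also: 0% = median DMSO wells and 100% = median Neomycin B control wells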
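Probe or stimulus: fluorescein-Rev peptide as binding partner; assay system: Cy5-tagged RRE RNA duplex with fluorescein-tagged Rev peptide; timing: 5 min compound–RNA preincubation, then 15 min with peptide, 25 °C; medium: HEPES pH 7.5 buffer with KCl, MgCl2, NaCl and EDTA; signal: fluorescein-to-Cy5 FRET, 480 nm excitation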
Cav32 inh – inhibitors of human Cav3.2 T-type calcium channel; B-score at 10 µM; Cav3.2-expressing cells, Fluo-4 calcium fluorescence FDSS; hits give low values; 100,000 compounds, 4% hits; AID 449739;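 active = single-dose well whose peak fluorescence ratio is a statistical outlier from its plate by either plate-standardised score or position-corrected B-score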
PTK2B oligo ant – Pyk2 (human) oligomerization antagonism; Q14289; Q293 cells, Pyk2 FERM NanoBiT luminescence; hits give low values; z-score (the deposit names both 25 µM and 10 µM); 99,000 compounds, 0.83% hits; AID 1347419;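 active = Z-score of -3 or lower, scaled per plate to the spread of control and sample wells; inactive = z-score above -3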;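 also: negative z-score means lost luminescence so less FERM oligomerization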
* marks the source's active call; other numbers are inactive results; x = not tested or not shown; [ ] = remark or other dose. In the library only some 5.9% were active in any assay of this set; here they are far more common.

SMILES	DAT uptake mod	Measles CPE	Phagocytosis inh	HIV Rev-RRE inh	Cav32 inh	PTK2B oligo ant
CCOC(=O)C1=C(C)NC(=S)N(C(C)=O)C1c1ccc(Cl)cc1 (configuration not stated)	0.0534	23.5	x	-0.2	-5.53*	-1.02
O=C(COC(=O)c1ccccc1Sc1ccc(C(F)(F)F)cc1[N+](=O)[O-])NC(=O)NC1CCCC1	x	7.6	-13.8	x	x	x
COc1cccc(N2CC(C(=O)Nc3nnc(SCc4cccnc4)s3)CC2=O)c1 (configuration not stated)	x	4.1	-10.8	x	x	x
CC(C)C1Cc2c(sc3[nH]c(=S)n(Cc4ccccc4)c(=O)c23)CO1 (configuration not stated)	0.475	3.0	-0.4	-0.8	-2.61	-1.39
CCN(CCCNC(=O)C1CCC(=O)N1Cc1ccc(C)cc1)c1cccc(C)c1 (configuration not stated)	-0.0432	7.8	x	-2.4	-3.38*	1.73
Cc1cccc(NC(=O)CCNC(=O)c2ccco2)c1	x	10.3	x	x	x	x
Cc1cccc(-c2noc(CN(C(=O)C(c3ccccc3)c3ccccc3)C(C)C)n2)c1	0.45	6.1	0.4	1.1	-6.72*	x
O=C(Cc1ccc(Br)cc1)c1ccc(O)cc1O	-1.54	29.5	-1.4	7.0	-8.57*	-0.9
COc1ccc(NC(=O)CCN2CCC(C)CC2)cc1	-1.11	10.8	x	4.2	0.97	4.02
CCC(=O)Nc1cccc(C2=NOC3(C2)C[C@H](C(N)=O)N(C(=O)CC#N)C3)c1 (some centres not stated)	-0.932	x	x	x	1.18	x
CC(=O)c1cc(NC(=O)c2ccc(C)cc2)c(=O)oc1/C=C/N(C)C	-0.133	11.3	-1.2	122.3*[fluorescence artefact?]	-3.13	-0.97
CN1C(=O)C(CC(=O)Nc2ccc(F)cc2)N(CCCc2ccccc2)C1=S (configuration not stated)	0.0154	5.2	5.3	16.9	-5.18*	0.2
Cc1cccc(-c2noc(CN(C(=O)c3ccc(Br)o3)C(C)C)n2)c1	1.81*	19.1	-1.0	10.8	-4.71*	-0.94
C=C(C)c1cccc(C(C)(C)NC(=O)N(Cc2ccccc2)Cc2ccco2)c1	x	3.9	0.4	5.7	x	-1.8
O=C(CCSc1nc(-c2ccc3c(c2)OCO3)cc(C(F)(F)F)n1)NCc1ccco1	-1.1	10.1	0.5	3.6	-0.0816	x
CC(C)n1nnc2c(=O)oc3ccccc3c21	x	6.9	-0.3	x	x	x
O=C(CN1CCOCC1)Nc1nc(-c2ccc3c(c2)CCN3S(=O)(=O)c2ccccc2)cs1	1.54	16.4	-0.3	3.1	0.00221	-3.04*
CN(Cc1ccccc1)C(=O)CCSc1nc(-c2ccc3c(c2)OCO3)cc(C(F)(F)F)n1	0.782	8.2	x	6.6	-6.75*	-0.9
O=C(COC(=O)c1ccc(Cl)c(S(=O)(=O)N2CCc3ccccc3C2)c1)Nc1ncc(Cl)cc1Cl	x	5.2	-1.4	x	x	x
Cc1cc(C)c(S(=O)(=O)c2ccccc2)c(OC(=O)c2c(Cl)cccc2Cl)n1	-0.0231	5.5	-1.1	14.2	-4.57*	-1.78
COc1ccc([C@H]2/C=C\CN(S(=O)(=O)c3ccc4ccccc4c3)[C@@H](C)C(=O)N2Cc2ccc(F)cc2)cc1	0.624	x	x	x	-2.07	x
COc1ccc(S(=O)(=O)N(Cc2ccccc2)Cc2nc(-c3ccccc3)no2)cc1	0.188	24.3	-0.3	18.3	-5.52*	0.9
Nc1cc(=O)[nH]c(SCc2ccc(Cl)cc2)n1	0.531	4.1	-1.9	9.9	-0.307	0.65
COc1ccc(N(Cc2ccccc2)C(=O)CSc2nnc(Cn3nnc4ccccc43)o2)cc1	0.946	5.3	0.0	6.7	-5.81*	-0.84
NC(=O)C1=C[C@@H](c2coc3ccccc3c2=O)C[C@@H](OCCCCO)O1	-0.502	x	x	x	0.0622	x
SMILES	DAT uptake mod	Measles CPE	Phagocytosis inh	HIV Rev-RRE inh	Cav32 inh	PTK2B oligo ant
O=c1c2cn[nH]c2[nH]c(=S)n1-c1cccc(Cl)c1	x	4.1	4.3	x	x	x
O=C(NCCC(=O)N1CCN(c2ncccn2)CC1)c1ccccc1Cl	-0.424	3.5	-0.2	5.1	0.411	-0.04
CCO[C@H]1OC(C(=O)NC2CC2)=C[C@@H](C2CC2)[C@@H]1CCCO	-0.573	x	x	x	0.0793	x
C(=C/c1ccnc2nc(SC/C=C/c3ccccc3)nn12)/c1ccccc1	-0.139	22.0	x	-3.6	-0.361	-3.02*
Cc1ccc(NC(=O)c2nc[nH]c2C(=O)Nc2ccc(C)cc2)cc1	-0.125	59.0*	-2.3	11.5	0.434	0.04
O=C(Nc1ccc2oc(-c3ccncc3)nc2c1)c1cccs1	-1.09	42.3*	0.2	5.3	1.13	0.59
O=C(c1cc2ccccc2oc1=O)N1CCN(c2ncccn2)CC1	2.88*	3.0	-0.7	10.0	0.0893	0.79
O=C(CSc1nc2ccccc2o1)N1CCCC1	-0.229	4.7	-0.4	x	0.562	-0.43
N#Cc1ccccc1Cn1cc(/C=C/[N+](=O)[O-])c2ccccc21	x	1.1	x	x	x	x
CC1=CC2=C(OC1N(C)C)c1cccc3cccc(c13)C2=O (configuration not stated)	-0.259	17.2	9.8	48.2*	-1.34	-0.57
O=C(Nc1nnc(SCc2ccc(F)cc2)s1)C1CC(=O)N(Cc2ccccc2)C1 (configuration not stated)	x	8.2	-6.5	x	x	x
Cc1ccc(-c2cc3nc(C)cc(NCc4ccco4)n3n2)cc1	-3.94*	4.7	-0.7	9.7	-1.43	0.11
CCOc1ccc(/C(O)=C/C(=O)C(=O)Nc2ccc(S(=O)(=O)NC(C)=O)cc2)cc1	x	8.7	-4.9	x	x	x
N#Cc1nc(-c2ccco2)oc1NCc1ccco1	-1.27	2.7	-1.4	12.1	0.437	-0.11
CC1CCCCC1NS(=O)(=O)c1ccc(S(=O)(=O)N2CCCC2)cc1 (configuration not stated)	-5.02*	15.2	1.7	12.3	-1.92	0.62
CCC/C=C(\CCC)C(NC(=O)CCc1ccccc1)c1ccc(C(F)(F)F)cc1 (configuration not stated)	-1.02	x	x	x	-0.898	x
O=C(c1nnc(Cc2ccc(Cl)cc2)o1)N1CCc2ccccc2C1	1.25	4.0	x	x	-5.68*	x
Cc1ccccc1-c1nc(S(=O)(=O)c2ccc(Br)cc2)c(NCc2cccnc2)o1	0.685	1.3	1.5	-1.1	-2.54*	-3.4*
CCN1CCN(c2c(C(=O)c3ccc(OC)cc3)cnc3ccccc23)CC1	1.28	x	x	x	-0.282	x
COc1ccc(CNC(=O)C(C#N)c2nc3ccccc3nc2N2CCN(C)CC2)cc1 (configuration not stated)	1.96	6.2	-3.9	1.3	0.728	-0.33
CC1=NN(C(=O)c2cc(C)nn2C)C(O)(C(F)(F)F)C1 (configuration not stated)	x	22.8	-4.7	x	x	x
